Measurements taken from ChEMBL document CHEMBL2331324, “Synthesis and biological evaluation of guanidino analogues of roscovitine” (Eur J Med Chem, 2013).

Legend:
[1] = target: Serine/threonine-protein kinase 16 (Homo sapiens) (UniProt O75716); experiment: Inhibition of recombinant MPSK1 (unknown origin) assessed as residual activity using [gamma-33P]ATP as substrate at 1 uM
Method in brief: (§1)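 Selectivity panel run under previously published conditions. Screened at 1 μM in duplicate. Reactions started with [γ-33P]ATP (800 cpm/pmol) at 5, 20 or 50 μM, chosen to be at or below each enzyme's ATP Km. Stopped with phosphoric acid, spotted onto P81 filters. Result expressed as residual kinase activity.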

[2] = target: MAP kinase-interacting serine/threonine-protein kinase 2 (Homo sapiens) (UniProt Q9HBH9); experiment: Inhibition of recombinant MNK2 (unknown origin) assessed as residual activity using [gamma-33P]ATP as substrate at 1 uM; method in brief: as §1
MAP kinase-interacting serine/threonine-protein kinase 2 (Homo sapiens), sequence (Q9HBH9 whole entry, looked up): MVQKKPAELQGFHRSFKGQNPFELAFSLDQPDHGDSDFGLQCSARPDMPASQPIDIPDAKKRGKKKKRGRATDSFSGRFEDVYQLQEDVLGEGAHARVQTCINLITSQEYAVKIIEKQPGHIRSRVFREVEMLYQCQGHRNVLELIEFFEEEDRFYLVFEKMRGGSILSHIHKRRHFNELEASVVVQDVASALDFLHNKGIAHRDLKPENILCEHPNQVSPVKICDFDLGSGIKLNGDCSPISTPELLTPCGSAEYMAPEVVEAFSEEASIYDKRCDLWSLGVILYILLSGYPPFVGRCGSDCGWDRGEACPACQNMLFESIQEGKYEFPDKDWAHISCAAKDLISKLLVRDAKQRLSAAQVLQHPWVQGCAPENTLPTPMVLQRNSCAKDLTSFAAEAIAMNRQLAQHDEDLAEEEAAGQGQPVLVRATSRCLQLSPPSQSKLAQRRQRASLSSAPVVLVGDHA

[3] = target: MAP kinase-interacting serine/threonine-protein kinase 1 (Homo sapiens) (UniProt Q9BUB5); experiment: Inhibition of recombinant MNK1 (unknown origin) assessed as residual activity using [gamma-33P]ATP as substrate at 1 uM; method in brief: as §1
[4] = target: Dual specificity mitogen-activated protein kinase kinase 1 (Homo sapiens) (UniProt Q02750); experiment: Inhibition of recombinant MKK1 (unknown origin) assessed as residual activity using [gamma-33P]ATP as substrate at 1 uM; method in brief: as §1
[5] = target: MAP/microtubule affinity-regulating kinase 4 (Homo sapiens) (UniProt Q96L34); experiment: Inhibition of recombinant MARK4 (unknown origin) assessed as residual activity using [gamma-33P]ATP as substrate at 1 uM; method in brief: as §1
[6] = target: Mitogen-activated protein kinase 10 (Homo sapiens) (UniProt P53779); experiment: Inhibition of recombinant JNK3 (unknown origin) assessed as residual activity using [gamma-33P]ATP as substrate at 1 uM; method in brief: as §1
[7] = target: Interleukin-1 receptor-associated kinase 4 (Homo sapiens) (UniProt Q9NWZ3); experiment: Inhibition of recombinant IRAK4 (unknown origin) assessed as residual activity using [gamma-33P]ATP as substrate at 1 uM
Method in brief: (§2)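 Recombinant kinase panel screened at 1 µM in duplicate. Reactions started with [γ-33P]ATP (800 cpm/pmol) at 5, 20 or 50 µM, chosen to sit at or below each enzyme's ATP Km. Stopped with phosphoric acid and spotted onto P81 filters. Result given as residual kinase activity.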

[8] = target: Insulin receptor (Homo sapiens) (UniProt P06213); experiment: Inhibition of recombinant IR (unknown origin) assessed as residual activity using [gamma-33P]ATP as substrate at 1 uM; method in brief: as §2
[9] = target: Homeodomain-interacting protein kinase 3 (Homo sapiens) (UniProt Q9H422); experiment: Inhibition of recombinant HIPK3 (unknown origin) assessed as residual activity using [gamma-33P]ATP as substrate at 1 uM; method in brief: as §2
[10] = target: Homeodomain-interacting protein kinase 2 (Homo sapiens) (UniProt Q9H2X6); experiment: Inhibition of recombinant HIPK2 (unknown origin) assessed as residual activity using [gamma-33P]ATP as substrate at 1 uM; method in brief: as §2
[11] = target: Glycogen synthase kinase-3 beta (Homo sapiens) (UniProt P49841); experiment: Inhibition of recombinant GSK3b (unknown origin) assessed as residual activity using [gamma-33P]ATP as substrate at 1 uM; method in brief: as §2
[12] = target: Ephrin type-B receptor 2 (Homo sapiens) (UniProt P29323); experiment: Inhibition of recombinant EPH-B2 (unknown origin) assessed as residual activity using [gamma-33P]ATP as substrate at 1 uM; method in brief: as §2
[13] = target: Tyrosine-protein kinase ZAP-70 (Homo sapiens) (UniProt P43403); experiment: Inhibition of recombinant ZAP70 (unknown origin) assessed as residual activity using [gamma-33P]ATP as substrate at 1 uM
Tyrosine-protein kinase ZAP-70 (Homo sapiens), sequence (P43403 whole entry): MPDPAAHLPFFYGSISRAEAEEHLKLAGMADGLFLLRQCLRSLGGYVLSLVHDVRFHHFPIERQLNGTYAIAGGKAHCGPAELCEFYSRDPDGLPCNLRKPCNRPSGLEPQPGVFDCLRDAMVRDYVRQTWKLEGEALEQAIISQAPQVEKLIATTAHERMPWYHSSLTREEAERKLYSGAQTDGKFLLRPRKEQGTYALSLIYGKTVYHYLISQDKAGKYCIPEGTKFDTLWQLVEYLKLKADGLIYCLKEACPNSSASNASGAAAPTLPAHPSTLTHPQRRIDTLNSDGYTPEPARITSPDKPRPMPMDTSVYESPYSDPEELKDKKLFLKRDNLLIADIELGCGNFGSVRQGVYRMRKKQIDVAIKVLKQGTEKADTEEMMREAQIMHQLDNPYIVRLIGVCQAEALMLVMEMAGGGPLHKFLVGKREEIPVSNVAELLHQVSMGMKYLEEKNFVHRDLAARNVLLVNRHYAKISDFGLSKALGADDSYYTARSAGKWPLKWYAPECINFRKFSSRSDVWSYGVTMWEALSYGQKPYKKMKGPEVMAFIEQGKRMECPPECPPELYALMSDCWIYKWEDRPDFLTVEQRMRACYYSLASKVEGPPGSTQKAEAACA
Method in brief: (§3)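 Kinase panel screen with each compound at 1 µM, in duplicate. Reactions were started with [γ-33P]ATP (800 cpm/pmol) at 5, 20 or 50 µM, chosen per enzyme to be at or below its ATP Km. Reactions were stopped with phosphoric acid and spotted onto P81 filters. Results are given as residual kinase activity.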

[14] = target: Serine/threonine-protein kinase tousled-like 1 (Homo sapiens) (UniProt Q9UKI8); experiment: Inhibition of recombinant TLK1 (unknown origin) assessed as residual activity using [gamma-33P]ATP as substrate at 1 uM; method in brief: as §3
Serine/threonine-protein kinase tousled-like 1 (Homo sapiens), sequence (Q9UKI8 whole entry): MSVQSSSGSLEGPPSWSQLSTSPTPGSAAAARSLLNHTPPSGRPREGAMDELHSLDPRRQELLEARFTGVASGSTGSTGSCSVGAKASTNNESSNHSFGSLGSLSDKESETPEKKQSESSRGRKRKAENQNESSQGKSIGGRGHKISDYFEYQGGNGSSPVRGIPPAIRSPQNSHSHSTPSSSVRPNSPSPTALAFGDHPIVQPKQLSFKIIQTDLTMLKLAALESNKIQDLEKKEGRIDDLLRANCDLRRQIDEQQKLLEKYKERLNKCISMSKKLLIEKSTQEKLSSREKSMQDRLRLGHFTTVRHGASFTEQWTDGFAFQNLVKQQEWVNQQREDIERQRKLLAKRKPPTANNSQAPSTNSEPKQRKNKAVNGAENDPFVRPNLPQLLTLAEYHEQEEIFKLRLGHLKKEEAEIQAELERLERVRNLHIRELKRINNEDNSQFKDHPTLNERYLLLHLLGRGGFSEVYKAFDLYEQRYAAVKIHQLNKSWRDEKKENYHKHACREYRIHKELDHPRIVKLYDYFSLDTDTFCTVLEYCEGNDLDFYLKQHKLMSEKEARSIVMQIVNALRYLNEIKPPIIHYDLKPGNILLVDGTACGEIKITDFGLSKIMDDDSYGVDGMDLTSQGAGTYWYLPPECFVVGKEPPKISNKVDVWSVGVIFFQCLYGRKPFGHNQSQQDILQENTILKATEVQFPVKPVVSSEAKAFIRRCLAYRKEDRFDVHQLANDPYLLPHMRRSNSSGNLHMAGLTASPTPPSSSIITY

[15] = target: Mitogen-activated protein kinase kinase kinase 7 (Homo sapiens) (UniProt O43318); experiment: Inhibition of recombinant TAK1 (unknown origin) assessed as residual activity using [gamma-33P]ATP as substrate at 1 uM; method in brief: as §3
Mitogen-activated protein kinase kinase kinase 7 (Homo sapiens), sequence (O43318 whole entry): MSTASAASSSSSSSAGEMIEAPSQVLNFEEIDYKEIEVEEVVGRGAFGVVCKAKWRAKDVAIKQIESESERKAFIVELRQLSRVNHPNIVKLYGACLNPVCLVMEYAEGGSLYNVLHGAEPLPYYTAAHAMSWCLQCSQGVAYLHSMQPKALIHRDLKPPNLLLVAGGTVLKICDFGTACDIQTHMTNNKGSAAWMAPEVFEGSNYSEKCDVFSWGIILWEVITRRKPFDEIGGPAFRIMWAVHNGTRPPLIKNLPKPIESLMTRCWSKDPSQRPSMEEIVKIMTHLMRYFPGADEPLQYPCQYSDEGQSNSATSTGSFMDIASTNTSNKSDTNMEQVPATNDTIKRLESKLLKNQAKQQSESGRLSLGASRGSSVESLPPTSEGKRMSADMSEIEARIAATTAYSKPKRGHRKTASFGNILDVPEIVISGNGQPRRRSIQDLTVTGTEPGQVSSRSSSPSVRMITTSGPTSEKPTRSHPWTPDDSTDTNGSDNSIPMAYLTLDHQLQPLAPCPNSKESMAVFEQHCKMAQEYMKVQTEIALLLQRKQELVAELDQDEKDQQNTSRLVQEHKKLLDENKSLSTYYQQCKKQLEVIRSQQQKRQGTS

[16] = target: Myosin light chain kinase, smooth muscle (Homo sapiens) (UniProt Q15746); experiment: Inhibition of recombinant SMMLCK (unknown origin) assessed as residual activity using [gamma-33P]ATP as substrate at 1 uM; method in brief: as §3
[17] = target: Ribosomal protein S6 kinase alpha-1 (Homo sapiens) (UniProt Q15418); experiment: Inhibition of recombinant RSK1 (unknown origin) assessed as residual activity using [gamma-33P]ATP as substrate at 1 uM; method in brief: as §3
Ribosomal protein S6 kinase alpha-1 (Homo sapiens), sequence (Q15418 whole entry): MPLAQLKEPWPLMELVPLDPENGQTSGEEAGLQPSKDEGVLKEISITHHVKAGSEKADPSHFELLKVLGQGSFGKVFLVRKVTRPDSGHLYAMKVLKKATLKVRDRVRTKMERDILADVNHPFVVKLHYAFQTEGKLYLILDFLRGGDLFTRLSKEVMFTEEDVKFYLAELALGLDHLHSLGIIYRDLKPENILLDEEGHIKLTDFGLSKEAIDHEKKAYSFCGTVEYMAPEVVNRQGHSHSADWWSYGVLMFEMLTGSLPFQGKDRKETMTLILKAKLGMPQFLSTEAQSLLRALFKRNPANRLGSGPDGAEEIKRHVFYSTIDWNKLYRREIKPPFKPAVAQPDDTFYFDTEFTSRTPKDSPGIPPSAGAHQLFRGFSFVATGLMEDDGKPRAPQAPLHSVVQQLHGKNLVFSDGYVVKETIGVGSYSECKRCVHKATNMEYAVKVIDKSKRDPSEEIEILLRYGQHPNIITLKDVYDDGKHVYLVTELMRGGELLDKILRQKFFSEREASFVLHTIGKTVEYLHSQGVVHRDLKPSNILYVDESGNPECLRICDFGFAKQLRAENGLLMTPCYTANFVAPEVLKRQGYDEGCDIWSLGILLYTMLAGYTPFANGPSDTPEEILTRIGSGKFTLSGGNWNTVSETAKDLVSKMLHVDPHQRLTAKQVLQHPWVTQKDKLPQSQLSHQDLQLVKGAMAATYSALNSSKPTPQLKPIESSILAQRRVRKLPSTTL

[18] = target: Serine/threonine-protein kinase PLK1 (Homo sapiens) (UniProt P53350); experiment: Inhibition of recombinant PLK1 (unknown origin) assessed as residual activity using [gamma-33P]ATP as substrate at 1 uM; method in brief: as §1
Serine/threonine-protein kinase PLK1 (Homo sapiens), sequence (P53350 whole entry): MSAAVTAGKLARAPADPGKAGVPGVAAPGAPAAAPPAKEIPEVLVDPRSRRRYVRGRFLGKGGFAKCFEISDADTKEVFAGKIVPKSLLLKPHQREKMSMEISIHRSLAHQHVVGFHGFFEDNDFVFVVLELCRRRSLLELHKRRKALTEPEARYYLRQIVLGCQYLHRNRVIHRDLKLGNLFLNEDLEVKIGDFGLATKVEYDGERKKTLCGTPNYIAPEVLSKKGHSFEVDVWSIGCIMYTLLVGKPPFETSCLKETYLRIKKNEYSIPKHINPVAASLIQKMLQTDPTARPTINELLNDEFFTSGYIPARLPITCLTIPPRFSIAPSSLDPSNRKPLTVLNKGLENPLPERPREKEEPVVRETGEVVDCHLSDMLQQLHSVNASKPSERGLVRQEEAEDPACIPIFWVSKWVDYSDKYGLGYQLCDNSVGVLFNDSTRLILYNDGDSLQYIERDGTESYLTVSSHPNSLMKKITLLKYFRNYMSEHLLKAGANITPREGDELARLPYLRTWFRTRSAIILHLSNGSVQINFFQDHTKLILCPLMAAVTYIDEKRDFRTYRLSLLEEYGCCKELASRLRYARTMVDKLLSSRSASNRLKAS

[19] = target: Serine/threonine-protein kinase D1 (Homo sapiens) (UniProt Q15139); experiment: Inhibition of recombinant PKD1 (unknown origin) assessed as residual activity using [gamma-33P]ATP as substrate at 1 uM; method in brief: as §1
[20] = target: Serine/threonine-protein kinase pim-3 (Homo sapiens) (UniProt Q86V86); experiment: Inhibition of recombinant PIM3 (unknown origin) assessed as residual activity using [gamma-33P]ATP as substrate at 1 uM; method in brief: as §1
[21] = target: Dual specificity tyrosine-phosphorylation-regulated kinase 1A (Homo sapiens) (UniProt Q13627); experiment: Inhibition of recombinant DYRK1A (unknown origin) assessed as residual activity using [gamma-33P]ATP as substrate at 1 uM; method in brief: as §2
[22] = target: Calcium/calmodulin-dependent protein kinase kinase 2 (Homo sapiens) (UniProt Q96RR4); experiment: Inhibition of recombinant CAMKKbeta (unknown origin) assessed as residual activity using [gamma-33P]ATP as substrate at 1 uM; method in brief: as §2
Calcium/calmodulin-dependent protein kinase kinase 2 (Homo sapiens), sequence (Q96RR4 2-588 limits assumed): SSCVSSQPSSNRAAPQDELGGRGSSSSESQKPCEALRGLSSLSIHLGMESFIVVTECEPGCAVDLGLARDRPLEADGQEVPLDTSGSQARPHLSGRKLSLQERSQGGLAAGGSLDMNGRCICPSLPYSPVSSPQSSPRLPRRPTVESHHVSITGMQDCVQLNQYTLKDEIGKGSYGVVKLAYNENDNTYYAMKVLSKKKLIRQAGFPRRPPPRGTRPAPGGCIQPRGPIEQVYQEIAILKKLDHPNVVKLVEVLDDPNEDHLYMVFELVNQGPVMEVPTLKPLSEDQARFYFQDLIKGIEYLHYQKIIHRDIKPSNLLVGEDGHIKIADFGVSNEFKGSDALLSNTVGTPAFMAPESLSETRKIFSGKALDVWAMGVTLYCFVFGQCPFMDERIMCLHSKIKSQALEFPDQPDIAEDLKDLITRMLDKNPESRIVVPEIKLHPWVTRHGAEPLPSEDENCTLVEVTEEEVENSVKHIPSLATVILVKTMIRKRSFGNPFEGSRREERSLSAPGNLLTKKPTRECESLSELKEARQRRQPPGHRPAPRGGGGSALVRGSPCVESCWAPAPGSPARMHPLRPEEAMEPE

[23] = target: Calcium/calmodulin-dependent protein kinase type 1 (Homo sapiens) (UniProt Q14012); experiment: Inhibition of recombinant CAMK1 (unknown origin) assessed as residual activity using [gamma-33P]ATP as substrate at 1 uM; method in brief: as §2
[24] = target: Tyrosine-protein kinase BTK (Homo sapiens) (UniProt Q06187); experiment: Inhibition of recombinant BTK (unknown origin) assessed as residual activity using [gamma-33P]ATP as substrate at 1 uM; method in brief: as §2
[25] = target: Protein-tyrosine kinase 6 (Homo sapiens) (UniProt Q13882); experiment: Inhibition of recombinant BRK (unknown origin) assessed as residual activity using [gamma-33P]ATP as substrate at 1 uM; method in brief: as §2
[26] = system: MCF7; experiment: Cell cycle arrest in human MCF7 cells assessed as accumulation of cells in G2+M phase at 100 uM after 24 hrs by propidium iodide staining based flow cytometry relative to untreated control; assay type: functional
Method in brief: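 Flow cytometry on MCF7 cells given 100 µM for 24 h. About one million cells fixed in 90% methanol and rehydrated. DNA stained with propidium iodide, read at 488/575 nm (ex/em). The value is the G2+M fraction of treated cells divided by the G2+M fraction of untreated control cells.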

Serine/threonine-protein kinase 16 (Homo sapiens), sequence (O75716 whole entry): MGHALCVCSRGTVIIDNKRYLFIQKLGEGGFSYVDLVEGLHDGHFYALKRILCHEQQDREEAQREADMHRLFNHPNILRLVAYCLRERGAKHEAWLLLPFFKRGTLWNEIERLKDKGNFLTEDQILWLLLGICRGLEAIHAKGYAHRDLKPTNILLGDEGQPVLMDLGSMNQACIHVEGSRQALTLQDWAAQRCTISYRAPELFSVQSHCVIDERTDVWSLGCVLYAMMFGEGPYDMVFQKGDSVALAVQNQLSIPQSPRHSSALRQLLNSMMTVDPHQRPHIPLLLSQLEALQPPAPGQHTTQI

`CC[C@H](CO)Nc1nc(NC(=N)N)c2ncn(C(C)C)c2n1` was tested. Which Activity [1] did it give?
The Activity was 36%.

What about the Activity [2] of the same compound?
Its Activity is 119%.

And the Activity [3]?
The Activity was 173%.

And the Activity [4]?
Its Activity is 41%.

What about the Activity [5] of the same compound?
Its Activity is 38%.

And the Activity [6]?
The Activity was 96%.

And the Activity [7]?
Its Activity is 21%.

What about the Activity [8] of the same compound?
The Activity was 5%.

What about the Activity [9] of the same compound?
The Activity was 38%.

What about the Activity [10] of the same compound?
The Activity was 8%.

What about the Activity [11] of the same compound?
The Activity was 37%.

What about the Activity [12] of the same compound?
The Activity was 2%.

What about the Activity [13] of the same compound?
Its Activity is 86%.

What about the Activity [14] of the same compound?
Its Activity is 9%.

And the Activity [15]?
Its Activity is 7%.

What about the Activity [16] of the same compound?
The Activity was 49%.

What about the Activity [17] of the same compound?
The Activity was 18%.

What about the Activity [18] of the same compound?
Its Activity is 108%.

What about the Activity [19] of the same compound?
Its Activity is 17%.

And the Activity [20]?
The Activity was 64%.

And the Activity [21]?
Its Activity is 1%.

And the Activity [22]?
Its Activity is 17%.

And the Activity [23]?
The Activity was 35%.

What about the Activity [24] of the same compound?
Its Activity is 53%.

What about the Activity [25] of the same compound?
The Activity was 50%.

And the Ratio [26]?
Its Ratio is 1.8.

How did the Activity [1] turn out when `CC[C@@H](CO)Nc1nc(NC(=N)N)c2ncn(C(C)C)c2n1` was run?
Its Activity is 28%.

What about the Activity [2] of the same compound?
The Activity was 122%.

And the Activity [3]?
The Activity was 178%.

What about the Activity [4] of the same compound?
The Activity was 28%.

What about the Activity [5] of the same compound?
Its Activity is 29%.

What about the Activity [6] of the same compound?
The Activity was 80%.

What about the Activity [7] of the same compound?
Its Activity is 11%.

What about the Activity [8] of the same compound?
Its Activity is 3%.

What about the Activity [9] of the same compound?
Its Activity is 24%.

And the Activity [10]?
The Activity was 6%.

What about the Activity [11] of the same compound?
The Activity was 28%.

And the Activity [12]?
The Activity was 2%.

And the Activity [13]?
The Activity was 109%.

What about the Activity [14] of the same compound?
Its Activity is 9%.

What about the Activity [15] of the same compound?
Its Activity is 13%.

And the Activity [16]?
The Activity was 32%.

And the Activity [17]?
The Activity was 12%.

And the Activity [18]?
The Activity was 108%.

What about the Activity [19] of the same compound?
Its Activity is 18%.

What about the Activity [20] of the same compound?
The Activity was 44%.

And the Activity [21]?
Its Activity is 1%.

And the Activity [22]?
The Activity was 13%.

What about the Activity [23] of the same compound?
The Activity was 24%.

And the Activity [24]?
Its Activity is 48%.

And the Activity [25]?
Its Activity is 44%.

What about the Ratio [26] of the same compound?
Its Ratio is 1.6.
